Legend:
[1] = target: T1, Alanine aminotransferase 1 (Rattus norvegicus) (UniProt P25409); experiment: Effect of glutathione on alanine aminotransferase inhibition by the compound at 10E-5; conditions: for inhibition: concentration not given here
T1 sequence (whole entry): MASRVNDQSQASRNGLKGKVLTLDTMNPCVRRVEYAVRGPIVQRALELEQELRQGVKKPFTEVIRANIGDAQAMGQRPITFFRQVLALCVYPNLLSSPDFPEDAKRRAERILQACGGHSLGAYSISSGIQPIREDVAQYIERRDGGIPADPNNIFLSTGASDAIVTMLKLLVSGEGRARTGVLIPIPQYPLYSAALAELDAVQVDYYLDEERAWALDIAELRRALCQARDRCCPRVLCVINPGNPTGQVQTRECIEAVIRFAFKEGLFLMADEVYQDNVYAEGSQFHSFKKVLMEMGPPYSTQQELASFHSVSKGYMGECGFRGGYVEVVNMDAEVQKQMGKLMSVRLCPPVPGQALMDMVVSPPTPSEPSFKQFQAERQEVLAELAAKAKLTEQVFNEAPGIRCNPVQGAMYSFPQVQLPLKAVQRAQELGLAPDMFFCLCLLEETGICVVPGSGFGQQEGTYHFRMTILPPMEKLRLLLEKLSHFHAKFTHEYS
How it was run: (§1)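 ALT alkaloid-inhibition assay at 30 °C (L-alanine/2-oxoglutarate substrate, pH 7.4 phosphate, 2,4-dinitrophenylhydrazine read-out at 505 nm). Substrate solution contained 10^-2 M of the thiol. Percent inhibition compared against thiol-free substrate.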

[2] = target: T1, Alanine aminotransferase 1 (Rattus norvegicus); experiment: Inhibitory activity against alanine aminotransferase was measured
How it was run: (§2)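 Partially purified rat liver ALT (ammonium sulfate fraction from prednisolone-treated male Wistar rats, lyophilized, diluted in 0.1 M pH 7.4 potassium phosphate). Enzyme preincubated with alkaloid at pH 7.4, room temperature, 30 min. Then added to substrate (8.33×10^-2 M L-alanine, 1.67×10^-3 M 2-oxoglutarate, pH 7.4) at 30 °C. Product read by 2,4-dinitrophenylhydrazine, alkaline NaOH, A505.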

[3] = target: T1, Alanine aminotransferase 1 (Rattus norvegicus); experiment: Concentration for complete inactivation of alanine aminotransferase; how it was run: as §2
[4] = The stability constant of adduct formation for cysteine at pH 5.68; type: ADME
How it was run: (§3)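 Thiol–alkaloid adduct stability constants measured by UV-vis spectrophotometry at 20 °C in 10-mm cells. Aqueous solutions held 4×10^-6 M alkaloid, 4×10^-6 to 1.6×10^-2 M thiol and 4×10^-3 M hexadecyltrimethylammonium bromide. Phosphate buffers of ionic strength 0.05 at the stated pH.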

[5] = The stability constant of adduct formation for thioethanol at pH 5.68; type: ADME; how it was run: as §3
[6] = The stability constant of adduct formation for glutathione at pH 6.25; type: ADME; how it was run: as §3
[7] = The stability constant of adduct formation for cysteine at pH 6.25; type: ADME; how it was run: as §3
[8] = The stability constant of adduct formation for glutathione at pH 5.68; type: ADME; how it was run: as §3
[9] = target: T1, Alanine aminotransferase 1 (Rattus norvegicus); experiment: Effect of thioethanol on alanine aminotransferase inhibition by the compound at 10E-5; conditions: for inhibition: concentration not given here; how it was run: as §1
[10] = target: T1, Alanine aminotransferase 1 (Rattus norvegicus); experiment: Effect of cysteine on alanine aminotransferase inhibition by the compound at 10E-5; conditions: for inhibition: concentration not given here; how it was run: as §1
[11] = The stability constant of adduct formation for thioethanol at pH 6.25; type: ADME; how it was run: as §3
[12] = The stability constant of adduct formation for thioethanol at pH 5.69; type: ADME
How it was run: (§4)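 Spectrophotometric measurement at 20 °C in 10-mm cells, with pH checked by meter. Aqueous solutions held 4×10^-6 M alkaloid, 4×10^-6 to 1.6×10^-2 M thiol, and 4×10^-3 M hexadecyltrimethylammonium bromide, in phosphate buffers of ionic strength 0.05. The stability constant (K) of the thiol–iminium adduct was taken at the stated pH.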

[13] = The stability constant of adduct formation for glutathione at pH 5.28; type: ADME; how it was run: as §4
[14] = The stability constant of adduct formation for cysteine at pH 5.28; type: ADME; how it was run: as §4
[15] = The stability constant of adduct formation for glutathione at pH 5.69; type: ADME; how it was run: as §4
[16] = The stability constant of adduct formation for thioethanol at pH 5.28; type: ADME; how it was run: as §4
[17] = The stability constant of adduct formation for cysteine at pH 5.69; type: ADME; how it was run: as §4

Row | Structure (SMILES) | Protection [1] [%] | inhibition [1] [%] | ID50 [2] [µM] | Concentration [3] [µM] | Log K [4] | Log K [5] | Log K [6] | Log K [7] | Log K [8] | Protection [9] [%] | inhibition [9] [%] | Protection [10] [%] | inhibition [10] [%] | Log K [11] | Log K [12] | Log K [13] | Log K [14] | Log K [15] | Log K [16] | Log K [17]
1 | COc1ccc2c(c[n+](C)c3c4cc5c(cc4ccc23)OCO5)c1OC.[Cl-] [CHELERYTHRINE CHLORIDE] | 70 | 13 | 4 | 30 | 2.74 | 3.46 | 4.39 | 3.09 | 4.39 | 55 | 23 | 5 | 40 | 4.05 |  |  |  |  |  | 
2 | C[n+]1cc2c3c(ccc2c2ccc4cc5c(cc4c21)OCO5)OCO3 [SANGUINARIUM] | 81 | 15 | 3.4 | 50 |  |  |  |  |  | 75 | 20 | 5 | 74 |  | 4.01 | 4.64 | 2.97 | 4.79 | 3.77 | 3.33

Source: ChEMBL document CHEMBL1121701, “Inhibition of liver alanine aminotransferase activity by some benzophenanthridine alkaloids” (J Med Chem, 1981)
